{"data": "Published values gathered from unrelated publications", "BAZ1A": "Bromodomain adjacent to zinc finger domain protein 1A (BAZ1A, Homo sapiens, UniProt Q9NRL2)", "MTNR1B": "Melatonin receptor type 1B (MTNR1B, Homo sapiens, UniProt P49286)", "CDK7 with cyclin H": "Cyclin-dependent kinase 7, with cyclin H (CDK7, Homo sapiens, UniProt P50613)", "note": "Lines come from different studies, so protocols differ."}
{"Structure (SMILES)": "COc1cc2c(NC3CCN(C(C)C)CC3)nc(C3CCCCC3)nc2cc1OCCCN1CCCC1", "target": "Histone-lysine N-methyltransferase EHMT2 (EHMT2, Homo sapiens, UniProt Q96KQ7)", "assay": "thermal stability, DSF", "setting": "100 µM", "quantity": "ΔTm", "value": "4 °C"}
{"Structure (SMILES)": "Cc1cnc(Nc2ccc(OCCN3CCCC3)cc2)nc1Nc1cccc(S(=O)(=O)NC(C)(C)C)c1", "target": "BAZ1A", "assay": "thermal stability, DSF", "setting": "10 µM", "quantity": "ΔTm", "value": "0.23 °C"}
{"Structure (SMILES)": "ON=CC1=C(C=Cc2ccccc2)CCC1", "target": "Fibroblast growth factor 23 (Homo sapiens, UniProt Q9GZV9)", "assay": "thermal stability, DSF", "setting": "200 µM", "quantity": "ΔTm", "value": "16.5 °C"}
{"Structure (SMILES)": "CCc1ccc2scc(CCNC(C)=O)c2c1", "target": "MTNR1B", "assay": "β-arrestin recruitment, agonist", "system": "MT2", "setting": "90 min", "quantity": "Emax", "value": "75%"}
{"Structure (SMILES)": "C=C(C)[C@@H](CC=C(C)C)C[C@@]12C[C@@H](CC=C(C)C)C(C)(C)[C@@](CC=C(C)C)(C(=O)C(C(=O)c3ccc(O)c(O)c3)=C1O)C2=O", "target": "CDK7 with cyclin H", "assay": "enzyme activity, inhibitor, ADP detection", "setting": "10 µM", "quantity": "inhibition", "value": "25.8%"}
{"Structure (SMILES)": "C[S+]([O-])c1ccc(-c2nc(-c3ccncc3)c(-c3ccc(F)cc3)[nH]2)cc1 (stereo not drawn)", "target": "BAZ1A", "assay": "thermal stability, DSF", "setting": "10 µM", "quantity": "ΔTm", "value": "1.03 °C"}
{"Structure (SMILES)": "Nc1ncnc2occ(-c3ccc(NC(=O)Nc4cc(C(F)(F)F)ccc4F)cc3)c12", "target": "Serine/threonine-protein kinase RIO3 (RIOK3, Homo sapiens, UniProt O14730)", "assay": "cell-free assay, inhibitor", "setting": "20 µM", "quantity": "remaining signal", "value": "89%"}
{"Structure (SMILES)": "COc1ccc2ncn(CCNC(C)=O)c2c1", "target": "MTNR1B", "assay": "β-arrestin recruitment, agonist", "system": "MT2", "quantity": "Emax", "value": "75%"}
{"Structure (SMILES)": "C=C1CC[C@@H]2[C@](C)(CO)[C@H](O)CC[C@@]2(C)[C@@H]1C/C=C1/C(=O)OC[C@H]1O", "target": "CDK7 with cyclin H", "assay": "enzyme activity, inhibitor, ADP detection", "setting": "10 µM", "quantity": "inhibition", "value": "34.6%"}
{"Structure (SMILES)": "Cc1cc2c(cc1N1C(=O)c3cccc4c(Cl)ccc(c34)C1=O)n(C)c(=O)n2C", "target": "BAZ1A", "assay": "thermal stability, DSF", "setting": "10 µM", "quantity": "ΔTm", "value": "-1 °C"}
{"Structure (SMILES)": "COCC(CNC(C)=O)c1cccc2ccc(OC)cc12 (stereo not drawn)", "target": "MTNR1B", "assay": "cAMP, agonist, TR-FRET", "system": "CHO-K1", "setting": "20 min", "quantity": "Emax", "value": "67%"}
{"Structure (SMILES)": "C[C@]12CC[C@@H]3c4ccc(O)cc4CC[C@H]3[C@@H]1CC[C@@H]2O", "target": "CDK7 with cyclin H", "assay": "enzyme activity, inhibitor, ADP detection", "setting": "10 µM", "quantity": "inhibition", "value": "38.3%"}
